High-throughput results deposited in PubChem BioAssay by several laboratories.
Compounds with a hit are over-represented: about 2.5% of the library has one in this group of screens.
Platelet DG rel – modulates dense granule release in human platelets. human platelet-rich plasma, SFLLRN dense granule ATP release, luminescence. inhibition, %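 (compounds screened at 7.5 µM in platelet-rich plasma)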. 300,000 compounds, 0.22% hits. AID 1663;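 active = mean replicate score, as percent of positive control, at or above 50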
TRPC6 activator – mouse TRPC6 channel activation. Q61143. HEK293-TRPC6 membrane potential dye fluorescence; hits give high values. B-score at 10 µM. 310,000 compounds, 0.13% hits;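 active = B-score of the integrated fluorescence ratio above library mean plus 3 SD, and starting fluorescence ratio within library mean plus 5 SD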;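 also: higher score means more depolarization so channel activation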
Target sequence (Q61143 whole entry, looked up): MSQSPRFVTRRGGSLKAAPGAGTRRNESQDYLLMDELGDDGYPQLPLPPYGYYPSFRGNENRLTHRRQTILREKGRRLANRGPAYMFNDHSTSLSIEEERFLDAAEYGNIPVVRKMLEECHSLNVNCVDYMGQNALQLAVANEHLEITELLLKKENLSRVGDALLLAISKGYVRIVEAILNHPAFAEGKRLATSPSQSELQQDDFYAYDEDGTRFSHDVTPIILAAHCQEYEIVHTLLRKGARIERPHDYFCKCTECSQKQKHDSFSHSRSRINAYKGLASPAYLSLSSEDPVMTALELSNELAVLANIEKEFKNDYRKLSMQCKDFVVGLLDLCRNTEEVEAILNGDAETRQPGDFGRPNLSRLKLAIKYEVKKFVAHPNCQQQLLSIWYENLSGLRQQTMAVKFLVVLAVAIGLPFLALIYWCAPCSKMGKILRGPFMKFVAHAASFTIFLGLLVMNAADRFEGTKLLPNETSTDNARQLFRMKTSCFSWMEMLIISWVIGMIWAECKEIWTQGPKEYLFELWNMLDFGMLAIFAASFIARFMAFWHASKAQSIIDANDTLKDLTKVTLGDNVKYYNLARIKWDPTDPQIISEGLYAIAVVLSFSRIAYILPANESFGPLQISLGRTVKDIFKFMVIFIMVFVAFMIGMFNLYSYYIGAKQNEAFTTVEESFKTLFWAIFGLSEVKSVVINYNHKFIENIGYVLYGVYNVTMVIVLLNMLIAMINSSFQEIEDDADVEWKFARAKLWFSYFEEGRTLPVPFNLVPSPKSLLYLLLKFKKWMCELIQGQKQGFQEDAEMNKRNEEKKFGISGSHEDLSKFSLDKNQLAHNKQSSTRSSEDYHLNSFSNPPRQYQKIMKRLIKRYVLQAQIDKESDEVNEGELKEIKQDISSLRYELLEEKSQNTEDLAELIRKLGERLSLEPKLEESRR
TRPC4 potent – TRPC4 (mouse) allosteric potentiation | Q9QUQ5 | B-score at 10 µM | 310,000 compounds, 0.42% hits | HEK293 TRPC4beta/mu-opioid, DAMGO EC20, Fluo-4 Ca2+ flux; hits give high values | AID 2227;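 active = B-score of calcium response area above 5 SD of library B-scores, with initial fluorescence ratio within 5 SD of library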
TRPC6 inhibitor – blocks the mouse TRPC6 cation channel | Q61143 | HEK293-TRPC6, membrane potential dye, ACh-evoked depolarization; hits give low values | B-score at 10 µM | 310,000 compounds, 1.1% hits | AID 2553;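 active = B-score under library mean minus 3 SD, initial fluorescence not abnormally high, positive integrated signal ratio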;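 also: B-score derived from integrated fluorescence ratio over the kinetic read; more negative B-score means stronger inhibition of depolarization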
TRPC4 inh – blocks the mouse TRPC4 cation channel. Q9QUQ5. HEK293 TRPC4beta/mu-opioid, DAMGO-evoked Fluo4 calcium flux; hits give low values. 300,000 compounds, 0.39% hits. B-score at 10 µM;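 active = B-score over 3 SD under the library average, no early fluorescence shift, positive overall ratio signal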
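material = TRPC4beta/mu-opioid receptor HEK293 cell line | probe or stimulus = sequential submaximal and maximal DAMGO stimulation | compound dosing = one concentration per compound | measured by = Fluo4 Ca2+ flux fluorescence | evaluation = integrated fluorescence ratio relative to baseline, converted to per-well B score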
TRPC4 act – opens the mouse TRPC4 cation channel; HEK293 TRPC4beta/mu-opioid, Fluo4 calcium fluorescence; hits give high values; B-score at 10 µM; 310,000 compounds, 0.49% hits; AID 2237;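 active = B-score above 5 SD of library B-scores, and initial fluorescence ratio not above library mean plus 5 SD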;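 also: positive B-score marks a calcium rise read as TRPC4 activation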
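Technique: kinetic Fluo4 calcium fluorescence; Test system: TRPC4beta and mu-opioid receptor HEK293 stable cells; Measure: B-scored integrated calcium fluorescence ratio; Benchmarks: low control buffer alone, high control maximal DAMGO; Schedule: 45 min room-temperature Fluo4 loading, 110 s read.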
TRPC4 spec 2 – second selectivity test of TRPC6 inhibitors: effect on mouse TRPC4 | 920 compounds, 42% hits | inhibition, % at 10 µM | AID 2776 | HEK293 TRPC4/MOR, membrane potential dye fluorescence; channel activated by saturating DAMGO dose | shares compounds with TRPC6 inhibitor;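 active = compounds whose fluorescence signal differed from control wells by over 3 SD, either direction, in both duplicate plates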
TRPC4 spec – selectivity of TRPC6 inhibitors: effect on mouse TRPC4 | activity change, negative = inhibition, % at 10 µM | 920 compounds, 61% hits | HEK293 TRPC4/mu-opioid, membrane potential fluorescence | shares compounds with TRPC6 inhibitor;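 active = rise or fall in signal beyond 3 SD of buffer-only wells in both replicate plates, either sign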;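 also: integrated kinetic ratio of fluorescence range over baseline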
HEK293 MPD ctr 2-1 – second check of TRPC6 inhibitor effects in parental HEK293 cells; shares compounds with TRPC6 inhibitor; parental HEK293 membrane potential dye fluorescence; maximal acetylcholine challenge after compound addition; signal change vs control, % at 10 µM; 920 compounds, 31% hits; AID 2779;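 active = membrane potential signal moving either way by over 3 SD of the maximum-effect control, in both duplicate plates, meaning non-specific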
HEK293 MPD ctr-1 – counter-screen for TRPC6 inhibitors: effect in parental HEK293 cells. shares compounds with TRPC6 inhibitor. parental HEK293 membrane potential dye fluorescence. membrane potential signal change, % at 10 µM. 920 compounds, 60% hits;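 active = membrane potential signal shifting up or down by more than 3 SD of buffer-only wells, on both duplicate plates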
HEK293 MPD ctr-2 – checks TRPC6 modulator effects in parental HEK293 cells | shares compounds with TRPC6 inhibitor | membrane potential signal change, % at 10 µM | 2,400 compounds, 51% hits | AID 488924 | membrane potential dye fluorescence;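 active = membrane potential signal moves up or down beyond 5 SD from buffer-only wells, on both duplicate plates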
HEK293 MPD ctr 2-2 – second counter-screen for TRPC6 modulators: effect in parental HEK293 cells | shares compounds with TRPC6 inhibitor | membrane potential dye fluorescence; after compound, maximal acetylcholine stimulation | 2,400 compounds, 14% hits | inhibition, % at 10 µM;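 active = membrane potential signal drops by more than 5 SD from the mean control signal, in both duplicate plates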
TRPC4 ctr mod – mouse TRPC4 off-target activity of TRPC6 modulators. shares compounds with TRPC6 inhibitor. HEK293 TRPC4/mu-opioid, membrane potential fluorescence. percent change from control (negative = decrease, positive = increase), % at 10 µM. 2,400 compounds, 69% hits. AID 488927;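 active = membrane potential signal moved up or down beyond 5 SD of buffer control wells, in both duplicate plates, actives on both sides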
TRPC4 ctr inh 2 – second check of whether TRPC6 modulators also affect mouse TRPC4; shares compounds with TRPC6 inhibitor; HEK293 TRPC4/mu-opioid, membrane potential dye fluorescence; stimulated with maximal-effect DAMGO; inhibition, % at 10 µM; 2,400 compounds, 55% hits;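 active = drop in membrane potential signal beyond 5 SD of the control wells in both duplicate plates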;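 also: TRPC4 counter screen for TRPC6 hits run under conditions tuned for TRPC6 not TRPC4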
TRPC6 block conf – mouse TRPC6 inhibitor confirmation; shares compounds with TRPC6 inhibitor; inhibition, % at 10 µM; 3,300 compounds, 43% hits; HEK293-TRPC6, membrane potential dye, ACh-evoked depolarization;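 active = fluorescence ratio falls more than 5 SD below the full-stimulation control mean, in both duplicate runs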;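 also: integrated fluorescence ratio of peak minus minimum over baseline after agonist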
TRPC6 act conf – confirmation of mouse TRPC6 activators. activation, % at 10 µM. HEK293-TRPC6 membrane potential dye fluorescence, FDSS. shares compounds with TRPC6 inhibitor. 2,800 compounds, 11% hits;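 active = ratio signal rise beyond 5 SD above unstimulated control wells' mean, seen in both duplicate runs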
Numbers stand for hits; i = inactive; nt = not tested or not shown.

SMILES	Platelet DG rel	TRPC6 activator	TRPC4 potent	TRPC6 inhibitor	TRPC4 inh	TRPC4 act	TRPC4 spec 2	TRPC4 spec	HEK293 MPD ctr 2-1	HEK293 MPD ctr-1	TRPC6 block conf	TRPC6 act conf	others
O=[N+]([O-])c1ccc(SCCc2ccncc2)cc1	i	i	i	i	i	i	nt	nt	nt	nt	nt	nt
CCOc1nc2cnccc2n(CC(=O)Nc2cccc(C)c2)c1=O	i	i	i	i	i	i	nt	nt	nt	nt	nt	nt
O=C(N/N=C\c1ccc(Br)o1)C1COc2ccccc2O1 (stereo unspecified)	i	i	i	i	i	i	nt	nt	nt	nt	nt	nt
COc1ccc(OC)c(CNc2ncc(-c3ccc(F)cc3)n2C)c1	i	i	i	-5.3	i	i	nt	nt	nt	nt	57%	i	HEK293 MPD ctr-2=i;HEK293 MPD ctr 2-2=i;TRPC4 ctr mod=i;TRPC4 ctr inh 2=68%
c1ccc(Cn2nnc3cnccc32)cc1	i	i	i	-8.12	-5	i	i	i	i	i	i	i
CC(C)N1CCC2(CC1)N=C(c1ccc3c(c1)OCO3)CC(c1cc(Cl)ccc1O)N2 (stereo unspecified)	i	i	i	-7.1	i	i	34%	i	i	i	i	i
N=c1c(C(=O)NCCc2ccccc2)cc2c(=O)n3ccccc3nc2n1Cc1ccco1	i	i	i	i	i	i	nt	nt	nt	nt	nt	nt
CC[n+]1c(/C=C/c2ccc(OC)c(OC)c2)ccc2ccccc21	i	i	i	-8.1	i	i	nt	nt	nt	nt	i	i	HEK293 MPD ctr-2=-214%;HEK293 MPD ctr 2-2=i;TRPC4 ctr mod=-52%;TRPC4 ctr inh 2=40%
CN(C)CCOC(C1CCCCC1)C1CCCCC1	i	i	i	-5.5	i	i	nt	nt	nt	nt	39%	nt	HEK293 MPD ctr-2=230%;HEK293 MPD ctr 2-2=i;TRPC4 ctr mod=52%;TRPC4 ctr inh 2=50%
Cc1ccc(C2=N/C(=C\c3cccc(F)c3)C(=O)O2)cc1	i	i	i	i	i	i	nt	nt	nt	nt	nt	nt
CC[n+]1c(/C=C/c2ccc(N(C)C)cc2)ccc2ccccc21	i	i	i	i	i	i	nt	nt	nt	nt	nt	nt
Cc1ccnc(N2C(=O)c3ccccc3C2Nc2cccc(C)c2C)c1 (stereo unspecified)	i	i	i	i	i	i	nt	nt	nt	nt	nt	nt
Cc1c(C(=O)OC(C)CCN(C)C)oc2ccccc12 (stereo unspecified)	i	i	i	-9.7	i	i	i	7.3%	i	11%	i	nt
O=C(NCCO)C(=O)NCC1CCCN1S(=O)(=O)c1cccs1 (stereo unspecified)	i	i	i	i	i	i	nt	nt	nt	nt	nt	nt
O=C(N=Nc1c(O)[nH]c2ccc(Cl)cc12)c1cc(-c2cccs2)nc2ccccc12	i	i	i	-5.7	i	i	nt	nt	nt	nt	i	i	HEK293 MPD ctr-2=i;HEK293 MPD ctr 2-2=i;TRPC4 ctr mod=i;TRPC4 ctr inh 2=i
